Test results: ChEMBL document CHEMBL4219067, “Synthesis and activity evaluation of a series of cholanamides as modulators of the liver X receptors” (Bioorg Med Chem, 2018)
Activity calls are given as the source filed them. The rule behind the calls is not given here.

What was measured:
Assay type in all cases: cell-based
[1] = target: T1, Oxysterols receptor LXR-beta (Homo sapiens) (UniProt P55055); assay: Agonist activity at human full length LXRbeta expressed in […] cells co-expressing human pSG5/RXRalpha at 10 uM after 18 hrs by luciferase reporter gene assay relative to GW3965
T1 sequence (whole entry): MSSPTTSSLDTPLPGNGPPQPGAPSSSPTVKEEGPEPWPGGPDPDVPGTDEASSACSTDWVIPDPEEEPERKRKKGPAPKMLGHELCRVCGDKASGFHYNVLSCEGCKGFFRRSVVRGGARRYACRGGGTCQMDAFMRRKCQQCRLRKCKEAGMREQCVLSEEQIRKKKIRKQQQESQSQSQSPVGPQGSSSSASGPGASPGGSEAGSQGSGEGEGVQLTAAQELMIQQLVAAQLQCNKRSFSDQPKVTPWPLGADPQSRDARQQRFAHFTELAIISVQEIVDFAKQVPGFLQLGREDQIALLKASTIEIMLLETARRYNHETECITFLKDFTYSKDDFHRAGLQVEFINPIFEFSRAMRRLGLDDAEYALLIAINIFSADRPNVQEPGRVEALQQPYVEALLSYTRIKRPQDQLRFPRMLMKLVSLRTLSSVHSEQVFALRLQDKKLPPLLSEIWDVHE
Outline: (§1)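 BHK21 cells co-transfected with an RXR plasmid, a full-length human LXRα or LXRβ expression vector and the pGL3/LRELuc reporter. Steroids were added alone at 10 µM and luciferase activity was read. Activity is expressed as % induction relative to GW3965 1 µM (100%). Means ± S.E. of 3 independent experiments; one-way ANOVA with Dunnett's test versus the no-steroid control.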

[2] = target: T2, Oxysterols receptor LXR-alpha (Homo sapiens) (UniProt Q13133); assay: Antagonist activity at human full length LXRalpha expressed in […] cells co-expressing human pSG5/RXRalpha assessed as inhibition of GW3965-induced receptor activation at 10 uM after 18 hrs by luciferase reporter gene assay
T2 sequence (whole entry): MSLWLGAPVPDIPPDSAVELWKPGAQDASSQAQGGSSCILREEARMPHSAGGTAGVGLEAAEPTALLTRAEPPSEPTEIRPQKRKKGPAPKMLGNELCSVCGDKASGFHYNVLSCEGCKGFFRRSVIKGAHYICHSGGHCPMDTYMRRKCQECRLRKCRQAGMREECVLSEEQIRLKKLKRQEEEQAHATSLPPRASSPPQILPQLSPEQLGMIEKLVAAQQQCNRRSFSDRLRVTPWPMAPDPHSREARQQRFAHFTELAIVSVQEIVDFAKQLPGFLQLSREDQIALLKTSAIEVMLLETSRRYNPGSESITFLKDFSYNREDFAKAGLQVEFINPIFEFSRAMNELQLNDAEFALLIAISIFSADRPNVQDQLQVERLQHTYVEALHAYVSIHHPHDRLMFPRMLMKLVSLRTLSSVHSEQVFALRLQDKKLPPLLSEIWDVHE
Outline: (§2)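 Antagonist mode in BHK21 cells co-transfected with an RXR plasmid, a full-length human LXRα or LXRβ vector and the pGL3/LRELuc luciferase reporter. Steroids at 10 µM were co-administered with the synthetic agonist GW3965. Luciferase output is given as % of the GW3965 1 µM response. Means ± S.E., n=3 independent experiments; Dunnett's test after one-way ANOVA.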

[3] = target: T2, Oxysterols receptor LXR-alpha (Homo sapiens); assay: Agonist activity at human full length LXRalpha expressed in […] cells co-expressing human pSG5/RXRalpha at 10 uM after 18 hrs by luciferase reporter gene assay relative to GW3965; outline: as §1
[4] = target: T1, Oxysterols receptor LXR-beta (Homo sapiens); assay: Antagonist activity at human full length LXRbeta expressed in […] cells co-expressing human pSG5/RXRalpha assessed as inhibition of GW3965-induced receptor activation at 10 uM after 18 hrs by luciferase reporter gene assay; outline: as §2

Activity [1]	inhibition [2]	Activity [3]	inhibition [4]	Structure (SMILES)
inactive	Active	inactive	Active	C[C@H](CCC(=O)N(C)C)[C@H]1CC[C@H]2[C@@H]3CC[C@H]4C[C@H](O)[C@@H]5C[C@]4(CO5)[C@H]3CC[C@]12C
inactive		Active		C[C@H](CCC(=O)N(C)C)[C@H]1CC[C@H]2[C@@H]3CC[C@@H]4C[C@H](O)CC[C@]4(C)[C@H]3CC[C@]12C
		Active	inactive	C[C@H](CCC(=O)N(C)C)[C@H]1CC[C@H]2[C@@H]3C[C@@H]4OC[C@@]5(CC[C@@H](O)C=C45)[C@H]3CC[C@]12C
Active	Active		Active	C[C@H](CCC(=O)N(C)C)[C@H]1CC[C@H]2[C@@H]3C[C@H](O)[C@@H]4C[C@H](O)CC[C@]4(C)[C@H]3CC[C@]12C
inactive	Active	inactive	Active	C[C@H](CCC(=O)N(C)C)[C@H]1CC[C@H]2[C@@H]3CC[C@H]4C[C@@H](O)[C@@H]5C[C@]4(CO5)[C@H]3CC[C@]12C

Structure (SMILES)	Activity [1]	inhibition [2]	Activity [3]	inhibition [4]
C[C@H](CCC(=O)N(C)C)[C@H]1CC[C@H]2[C@@H]3CC=C4C[C@@H](O)CC[C@]4(C)[C@H]3CC[C@]12C	Active	Active	Active	Active
